According to ChEMBL document CHEMBL5647699, “Discovery of a chemical probe for PRDM9” (Nat Commun, 2019):
The source made the active and inactive calls. No cut-off for these calls is given here.

Key:
[1] = system: HEK-293T; assay: Cytotoxicity against HEK293T cells at 10 uM measured after 4 days by IncuCyte zoom live-cell imaging analysis; type: toxicity, cell-based; conditions: human, 96 h, time 4 day
[2] = system: MCF7; assay: Cytotoxicity against human MCF7 cells assessed as reduction in cell viability at 10 uM measured on day 5 by IncuCyte zoom live-cell imaging analysis; type: functional, cell-based; conditions: time 5.0 day
Procedure, shortened: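 MCF7 cells seeded, treated next day with 10 μM compound in a 5-day proliferation assay; cell number counted by live-cell imaging after Vybrant DyeCycle Green staining.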

[3] = system: HEK-293T; assay: Cytotoxicity against HEK293T cells at 3 uM measured after 4 days by IncuCyte zoom live-cell imaging analysis; type: toxicity, cell-based; conditions: human, 96 h, time 4 day
[4] = biological target: Muscarinic acetylcholine receptor M2 (Homo sapiens) (UniProt P08172); assay: Agonist activity at muscarinic M2 receptor (unknown origin) by Glo Sensor assay; type: functional
[5] = system: RPMI-8226; assay: Cytotoxicity against human RPMI-8226 cells at upto 30 uM measured for 3 to 6 days by celltiter glo assay; type: functional, cell-based; conditions: time 3-6 day
[6] = biological target: Mu-type opioid receptor (Homo sapiens) (UniProt P35372); assay: Antagonist activity against MOR receptor (unknown origin) by Glo Sensor assay; type: functional
[7] = system: Spermatocyte; assay: Induction of meiotic defect in wild type mouse spermatocyte assessed as non homologous synapsis by SYCP1/SYCP3 staining based immunofluorescence assay; type: functional, cell-based
[8] = biological target: Muscarinic acetylcholine receptor M2 (Homo sapiens) (UniProt P08172); assay: Antagonist activity against muscarinic M2 receptor (unknown origin) by Glo Sensor assay; type: functional
[9] = biological target: Histone-lysine N-methyltransferase PRDM9 (Homo sapiens) (UniProt Q9NQV7); assay: Inhibition of FLAG tagged PRDM9 transfected in HEK293T cells assessed as reduction in trimethylation of ectopic H3K4 measured after 20 hrs by Western blot analysis; type: cell-based; conditions: dose <= 10.0 µM
[10] = system: HCC1143; assay: Cytotoxicity against human HCC1143 cells at upto 30 uM measured for 3 to 6 days by celltiter glo assay; type: functional, cell-based; conditions: time 3-6 day
[11] = system: SK-MM-2; assay: Cytotoxicity against human SK-MM-2 cells at upto 30 uM measured for 3 to 6 days by celltiter glo assay; type: functional, cell-based; conditions: time 3-6 day
[12] = biological target: Mu-type opioid receptor (Homo sapiens) (UniProt P35372); assay: Agonist activity at MOR receptor (unknown origin) by Glo Sensor assay; type: functional
[13] = biological target: Alpha-2B adrenergic receptor (Homo sapiens) (UniProt P18089); assay: Agonist activity at adrenergic alpha 2b receptor (unknown origin) by Glo Sensor assay; type: functional
[14] = biological target: Alpha-2B adrenergic receptor (Homo sapiens) (UniProt P18089); assay: Antagonist activity against adrenergic alpha 2b receptor (unknown origin) by Glo Sensor assay; type: functional
[15] = system: Spermatocyte; assay: Induction of meiotic defect in wild type mouse spermatocyte assessed as effect on paring of chromosomal homolog by SYCP1/SYCP3 staining based immunofluorescence assay; type: functional, cell-based
[16] = system: HCC1806; assay: Cytotoxicity against human HCC1806 cells at upto 30 uM measured for 3 to 6 days by celltiter glo assay; type: functional, cell-based; conditions: time 3-6 day
[17] = system: Histone-lysine N-methyltransferase PRDM9 (Homo sapiens), Q9NQV7 [UNDEFINED MUTATION]; assay: Inhibition of PRDM9 mutant (unknown origin) expressed in […] cells assessed as reduction in H3k4me3 expression at TSS region of endogenous chromatin at 2.5 to 10 uM measured after 48 hrs by ChIP qPCR analysis; type: cell-based; conditions: HEK293T, dose 2.5-10 µM
Procedure, shortened: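 HEK293T cells transfected with empty vector, wild-type or catalytically dead PRDM9 and treated with 0.1% DMSO or compound for 48 h; formaldehyde fixed, sonicated chromatin (50 μg) immunoprecipitated with anti-H3K4me3 or anti-H3; qPCR at PRDM9-bound and control loci; mean ± s.d. of technical replicates, representative of two experiments.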

[18] = biological target: Histone-lysine N-methyltransferase PRDM9 (Homo sapiens) (UniProt Q9NQV7); assay: Binding affinity to PRDM9 (unknown origin) (195 to 415 residues) at 20 uM measured at 60 to 120 secs in presence of SAH by surface plasmon resonance assay; conditions: time 60-120 sec
[19] = biological target: Histone-lysine N-methyltransferase PRDM9 (Homo sapiens) (UniProt Q9NQV7); assay: Inhibition of PRDM9 (unknown origin) in presence of SAH
[20] = biological target: Histone-lysine N-methyltransferase PRDM7 (Homo sapiens) (UniProt Q9NQW5); assay: Binding affinity to PRDM7 (unknown origin) assessed as thermal stability by measuring change in melting temperature at 250 uM by SYPRO orange dye based differential scanning fluorimetry
Procedure, shortened: (§1)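 DSF with 250 μM compound; proteins at 0.02 mg mL⁻¹ final in 0.1 M HEPES pH 7.5, 150 mM NaCl with 2 mM SAM; ΔTm (Tm ligand − Tm apo) above 2 °C taken as binding.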

[21] = system: CAL-85-1; assay: Cytotoxicity against human CAL-85-1 cells at upto 30 uM measured for 3 to 6 days by celltiter glo assay; type: functional, cell-based; conditions: time 3-6 day
[22] = biological target: Histamine H3 receptor (Homo sapiens) (UniProt Q9Y5N1); assay: Agonist activity at Histamine H3 (unknown origin) by Glo Sensor assay; type: functional
[23] = biological target: Histone-lysine N-methyltransferase PRDM9 (Homo sapiens) (UniProt Q9NQV7); assay: Inhibition of PRDM9 (unknown origin) at 1 to 10 uM; conditions: dose 1-10 µM
[24] = biological target: Histone-lysine N-methyltransferase PRDM9 (Homo sapiens) (UniProt Q9NQV7); assay: Inhibition of FLAG tagged PRDM9 transfected in human MCF7 cells cotransfected with H3-GFP assessed as inhibition of trimethylation H3K4 at upto 10 uM measured after 20 hrs by Western blot analysis; type: cell-based
[25] = system: MDA-MB-436; assay: Cytotoxicity against human MDA-MB-436 cells at upto 30 uM measured for 3 to 6 days by celltiter glo assay; type: functional, cell-based; conditions: time 3-6 day
[26] = system: HEK-293T; assay: Cytotoxicity against HEK293T cells at 10 uM measured after 24 hrs by IncuCyte zoom live-cell imaging analysis; type: toxicity, cell-based; conditions: human
Procedure, shortened: (§2)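 HEK293T cells seeded, treated next day with compound for 1 day; cell number counted by live-cell imaging after Vybrant DyeCycle Green staining; mean ± sd, n = 3.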

[27] = system: HEK-293T; assay: Cytotoxicity against HEK293T cells at 3 uM measured after 24 hrs by IncuCyte zoom live-cell imaging analysis; type: toxicity, cell-based; conditions: human; procedure, shortened: as §2
[28] = biological target: Histone-lysine N-methyltransferase PRDM9 (Homo sapiens) (UniProt Q9NQV7); assay: Binding affinity to PRDM9 (unknown origin) assessed as thermal stability by measuring change in melting temperature at 250 uM by SYPRO orange dye based differential scanning fluorimetry; procedure, shortened: as §1
[29] = biological target: Histone-lysine N-methyltransferase PRDM9 (Homo sapiens) (UniProt Q9NQV7); assay: Inhibition of FLAG tagged PRDM9 transfected in HEK293T cells assessed as reduction in trimethylation of endogenous H3K4 measured after 20 hrs by Western blot analysis; type: cell-based; conditions: dose <= 10.0 µM

Histone-lysine N-methyltransferase PRDM9 (Homo sapiens), sequence (Q9NQV7 whole entry, the tested form may be a part): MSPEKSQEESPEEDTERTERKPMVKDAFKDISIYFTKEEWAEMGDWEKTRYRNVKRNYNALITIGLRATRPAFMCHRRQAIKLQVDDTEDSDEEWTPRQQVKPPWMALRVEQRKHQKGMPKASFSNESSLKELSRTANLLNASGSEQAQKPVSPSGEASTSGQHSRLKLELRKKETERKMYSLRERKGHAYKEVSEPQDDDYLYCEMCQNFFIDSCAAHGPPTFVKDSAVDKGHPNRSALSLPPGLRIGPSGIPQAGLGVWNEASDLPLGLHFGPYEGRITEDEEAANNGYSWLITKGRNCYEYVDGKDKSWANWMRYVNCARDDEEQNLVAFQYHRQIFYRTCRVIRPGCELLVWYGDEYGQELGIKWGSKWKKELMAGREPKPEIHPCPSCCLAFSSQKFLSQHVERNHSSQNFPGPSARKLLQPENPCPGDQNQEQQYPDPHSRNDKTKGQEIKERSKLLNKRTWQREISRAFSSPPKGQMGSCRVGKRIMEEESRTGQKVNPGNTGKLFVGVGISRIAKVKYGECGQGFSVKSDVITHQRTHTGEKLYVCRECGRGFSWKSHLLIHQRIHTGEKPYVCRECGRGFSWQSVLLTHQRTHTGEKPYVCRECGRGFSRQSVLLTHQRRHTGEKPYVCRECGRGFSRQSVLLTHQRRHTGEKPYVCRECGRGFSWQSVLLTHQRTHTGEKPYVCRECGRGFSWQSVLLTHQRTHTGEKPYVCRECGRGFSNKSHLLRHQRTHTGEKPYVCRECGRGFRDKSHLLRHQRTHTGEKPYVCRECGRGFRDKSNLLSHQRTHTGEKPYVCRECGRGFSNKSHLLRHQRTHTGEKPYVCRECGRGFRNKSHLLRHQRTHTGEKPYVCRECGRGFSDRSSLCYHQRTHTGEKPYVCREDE
Mu-type opioid receptor (Homo sapiens), sequence (P35372 whole entry): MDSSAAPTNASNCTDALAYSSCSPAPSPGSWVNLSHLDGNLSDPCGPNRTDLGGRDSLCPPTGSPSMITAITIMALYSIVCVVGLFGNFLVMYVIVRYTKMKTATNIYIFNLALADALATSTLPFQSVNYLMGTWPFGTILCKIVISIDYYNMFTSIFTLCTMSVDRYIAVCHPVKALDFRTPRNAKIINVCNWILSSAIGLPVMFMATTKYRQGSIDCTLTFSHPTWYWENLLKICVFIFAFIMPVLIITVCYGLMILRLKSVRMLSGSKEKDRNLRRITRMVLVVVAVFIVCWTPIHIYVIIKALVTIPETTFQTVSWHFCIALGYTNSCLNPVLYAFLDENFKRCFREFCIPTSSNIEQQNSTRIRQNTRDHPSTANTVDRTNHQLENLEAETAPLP
Muscarinic acetylcholine receptor M2 (Homo sapiens), sequence (P08172 whole entry): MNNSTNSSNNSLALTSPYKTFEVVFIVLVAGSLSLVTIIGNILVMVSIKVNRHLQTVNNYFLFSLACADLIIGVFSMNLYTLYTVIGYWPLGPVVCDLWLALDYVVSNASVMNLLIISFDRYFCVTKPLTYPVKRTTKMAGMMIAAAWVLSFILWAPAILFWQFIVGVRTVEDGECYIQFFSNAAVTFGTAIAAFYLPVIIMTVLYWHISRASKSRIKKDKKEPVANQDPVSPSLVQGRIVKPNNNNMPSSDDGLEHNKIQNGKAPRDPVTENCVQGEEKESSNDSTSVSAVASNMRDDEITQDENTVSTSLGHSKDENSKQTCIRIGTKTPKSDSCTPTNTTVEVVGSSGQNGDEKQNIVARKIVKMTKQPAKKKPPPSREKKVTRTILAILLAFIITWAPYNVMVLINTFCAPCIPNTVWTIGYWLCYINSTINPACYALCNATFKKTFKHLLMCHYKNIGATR
Alpha-2B adrenergic receptor (Homo sapiens), sequence (P18089 whole entry): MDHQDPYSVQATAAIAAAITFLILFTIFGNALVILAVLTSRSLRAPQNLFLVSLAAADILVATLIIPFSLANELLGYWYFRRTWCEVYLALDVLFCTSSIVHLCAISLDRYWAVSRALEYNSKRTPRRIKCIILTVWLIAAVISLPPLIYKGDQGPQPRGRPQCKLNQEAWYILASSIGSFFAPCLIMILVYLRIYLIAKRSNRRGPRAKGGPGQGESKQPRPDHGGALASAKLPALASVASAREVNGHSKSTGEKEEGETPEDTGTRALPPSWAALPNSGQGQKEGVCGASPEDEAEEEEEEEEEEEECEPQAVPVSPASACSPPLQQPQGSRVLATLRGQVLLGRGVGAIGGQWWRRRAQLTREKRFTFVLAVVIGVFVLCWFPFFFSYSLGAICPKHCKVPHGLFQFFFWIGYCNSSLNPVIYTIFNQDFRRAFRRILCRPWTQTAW
Histamine H3 receptor (Homo sapiens), sequence (Q9Y5N1 whole entry): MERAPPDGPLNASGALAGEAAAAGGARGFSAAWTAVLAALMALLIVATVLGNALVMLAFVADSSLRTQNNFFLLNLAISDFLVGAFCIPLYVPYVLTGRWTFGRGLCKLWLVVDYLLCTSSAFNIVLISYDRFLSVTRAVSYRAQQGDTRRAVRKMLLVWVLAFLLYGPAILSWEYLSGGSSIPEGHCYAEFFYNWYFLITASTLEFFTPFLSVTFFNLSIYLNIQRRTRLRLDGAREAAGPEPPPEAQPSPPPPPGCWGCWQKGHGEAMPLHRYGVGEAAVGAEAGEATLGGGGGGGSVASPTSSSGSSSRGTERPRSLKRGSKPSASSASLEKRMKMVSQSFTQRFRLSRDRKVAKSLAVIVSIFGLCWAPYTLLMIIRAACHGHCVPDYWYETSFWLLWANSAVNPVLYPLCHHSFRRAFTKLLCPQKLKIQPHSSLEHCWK
Histone-lysine N-methyltransferase PRDM7 (Homo sapiens), sequence (Q9NQW5 whole entry): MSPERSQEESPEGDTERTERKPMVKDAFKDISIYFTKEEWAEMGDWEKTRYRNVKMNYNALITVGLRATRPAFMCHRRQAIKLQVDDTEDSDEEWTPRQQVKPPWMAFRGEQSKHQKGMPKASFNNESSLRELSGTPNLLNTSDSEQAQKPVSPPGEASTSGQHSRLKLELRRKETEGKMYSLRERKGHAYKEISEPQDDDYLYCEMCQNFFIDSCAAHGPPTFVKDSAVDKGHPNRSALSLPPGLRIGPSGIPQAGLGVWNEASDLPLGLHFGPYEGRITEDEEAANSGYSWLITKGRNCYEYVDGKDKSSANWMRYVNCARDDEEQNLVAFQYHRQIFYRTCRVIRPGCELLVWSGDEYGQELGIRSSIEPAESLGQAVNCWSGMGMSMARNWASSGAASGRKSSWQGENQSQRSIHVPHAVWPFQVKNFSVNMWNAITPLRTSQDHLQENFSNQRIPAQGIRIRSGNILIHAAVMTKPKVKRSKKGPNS
Histone-lysine N-methyltransferase PRDM9 (Homo sapiens), Q9NQV7 [UNDEFINED MUTATION], sequence (Q9NQV7 whole entry, looked up, change not shown): as the sequence (Q9NQV7 whole entry, the tested form may be a part) above

Activity [4]: inactive
Activity [6]: inactive
Activity [8]: inactive
inhibition [9]: Dose-Dependent Effect
Activity [12]: inactive
Activity [13]: inactive
Activity [14]: inactive
inhibition [17]: inactive
Activity [18]: inactive
inhibition [19]: inactive
ΔTm [20]: > 2 °C
Activity [22]: inactive
inhibition [23]: Active
inhibition [24]: Active
ΔTm [28]: > 2 °C
inhibition [29]: Dose-Dependent Effect
SMILES: COc1cc(OC)cc(-c2noc(N3CCN(C)C4(CCN(c5ccnc(C)c5)CC4)C3)n2)c1
Activity [1]: Toxic
Activity [2]: inactive
Activity [3]: Non-Toxic
Activity [5]: inactive
Activity [7]: Active
Activity [10]: inactive
Activity [11]: inactive
Activity [15]: Active
Activity [16]: inactive
Activity [21]: inactive
Activity [25]: inactive
Activity [26]: Toxic
Activity [27]: Non-Toxic
